The species entered for assay [1] is Homo sapiens. Briefly: Carbohydrate in the Lipoprotein -deficient serum(LPDS) along with compound was measured in human serum. It is filed as functional. The method in brief: (§1)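 Human serum (1.6 mL) mixed with 0.4 mL of a 10 mM glycolipid solution in PBS (2 mM final), or with PBS alone, for 10 min at room temperature. Density-gradient ultracentrifugation in KBr/NaCl then gave VLDL (d<1.006), LDL (1.006–1.063), HDL (1.063–1.210) and LPDS (d>1.210 g/mL) fractions. Each fraction was dialyzed against PBS and assayed for cholesterol and carbohydrate, reported as total μg per fraction.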

The species entered for assay [2] is Homo sapiens. The experiment in a line: Carbohydrate in the low density lipoprotein (LDL) along with compound was measured in human serum. The class given is functional. The method in brief: as §1
The species named for assay [3] is Homo sapiens. The experiment in a line: Carbohydrate in the high density lipoprotein (HDL) along with compound was measured in human serum.
The species entered for assay [4] is Homo sapiens. The experiment in a line: Cholesterol in the Lipoprotein -deficient serum(LPDS) along with compound was measured in human serum. It is filed as functional. The method in brief: as §1
The species entered for assay [5] is Rattus norvegicus. The experiment in a line: Effects of N-acetyl-glucosamine on compound stimulated liver association of [125I]HDL measured in liver of rats. The class given is functional. The method in brief: (§2)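 Glycolipid mixed with [125I]LDL at 0.3 mg/mg apolipoprotein or with [125I]HDL at 1.0 mg/mg, then held 10 min at room temperature. The mixture was given intravenously at 50 μg apolipoprotein/kg to pentobarbital-anaesthetized male Wistar rats. N-acetylgalactosamine, N-acetylglucosamine (both 400 mg/kg) or PBS was preinjected 1 min before. At 5 min, TCA-precipitable serum radioactivity and liver-associated radioactivity were measured as % of dose. Mean ± SEM, 3–4 rats; Wilcoxon two-sample test.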

Assay [6] is filed under the species Homo sapiens. The experiment in a line: Carbohydrate in the very low density lipoprotein (VLDL) along with compound was measured in human serum. It is filed as functional. In short, it runs like this: as §1
For assay [7], the species on record is Homo sapiens. Briefly: Carbohydrate in the Total along with compound was measured in human serum. It is filed as functional. The method in brief: as §1
The species named for assay [8] is Rattus norvegicus. Briefly: Effects of N-acetyl-glucosamine on compound stimulated liver association of [125I]HDL measured in preinjcted rats. It is filed as functional. The method in brief: as §2
For assay [9], the species on record is Rattus norvegicus. Briefly: Effects of N-acetyl-glucosamine on compound stimulated liver association of [125I]LDL measured in liver of rats. The class given is functional. The method in brief: as §2
The species named for assay [10] is Rattus norvegicus. The experiment in a line: Effects of N-acetyl-galactosamine on compound stimulated liver association of [125I]HDL measured in serum of rats. The class given is functional. In short, it runs like this: as §2
The species named for assay [11] is Rattus norvegicus. Briefly: Effects of N-acetyl-glucosamine on compound stimulated liver association of [125I]-LDL measured in serum of rats. The class given is functional. In short, it runs like this:
as §2

The species entered for assay [12] is Homo sapiens. The experiment in a line: Cholesterol in the Total along with compound was measured in human serum. The class given is functional. The method in brief:
as §1

Assay [13] is filed under the species Homo sapiens. The experiment in a line: Carbohydrate in the very low density lipoprotein (VLDL) along with compound was measured in human serum.
The species entered for assay [14] is Homo sapiens. Briefly: Cholesterol in the high density lipoprotein (HDL) along with compound was measured in human serum. It is filed as functional. The method in brief:
as §1

The species entered for assay [15] is Homo sapiens. Briefly: Cholesterol in the low density lipoprotein (LDL) along with compound was measured in human serum. It is filed as functional. In short, it runs like this:
as §1

The species named for assay [16] is Rattus norvegicus. The experiment in a line: Effects of N-acetyl-galactosamine on compound stimulated liver association of [125I]HDL measured in liver of rats. The class given is functional. In short, it runs like this:
as §2

For assay [17], the species on record is Rattus norvegicus. The experiment in a line: Effects of N-acetyl-galactosamine on compound stimulated liver association of [125I]LDL measured in liver of rats. The class given is functional. The method in brief:
as §2

Assay [18] can be described thus: Ratio of carbohydrate in HDL to cholesterol level in HDL. It is filed as functional. The method in brief: (§3)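 Same serum incubation (2 mM final, 10 min, room temperature) and density-gradient fractionation into LDL and HDL. The ratio is μg carbohydrate per μg total cholesterol in each fraction. Values in parentheses compare the ratio with the PBS-only serum lipoproteins.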

Assay [19] in a line: Ratio of carbohydrate in LDL to cholesterol level in LDL. It is filed as functional. The method in brief:
as §3

Assay [20] is filed under the species Rattus norvegicus. Briefly: Effects of N-acetyl-galactosamine on compound stimulated liver association of [125I]LDL measured in serum of rats. It is filed as functional. In short, it runs like this: as §2
The species named for assay [21] is Homo sapiens. The experiment in a line: Cholesterol in the very low density lipoprotein (VLDL) along with compound was measured in human serum. The class given is functional. In short, it runs like this:
as §1

The species entered for assay [22] is Homo sapiens. The experiment in a line: Carbohydrate in the high density lipoprotein (HDL) along with compound was measured in human serum. The class given is functional. The method in brief: as §1

Consider `CC(C)CCCC(C)C1CCC2C3CC=C4CC(OCCOCCOCCOCCOP(O)(=S)OCCO[C@@H]5O[C@H](CO)[C@H](O)[C@H](O)[C@H]5O)CCC4(C)C3CCC12C` (stereo not given in full), for which the Carbohydrate in [1] was 1710 µg; in [2], 480 µg; in [3] it was 500 µg; in assay [6], 100 µg; in [7] it was 2790 µg; in assay [13], 100 µg. Besides, the Cholesterol in assay [4] worked out at 70 µg; in assay [12], 1850 µg; in assay [14], 627 µg; in [15] it was 1048 µg; in assay [21] it was 104 µg. Besides, the Dose in [5] turned out to be 22.2%; in [8], 61.1%; in [9], 61.6%; in assay [10] it was 78.8%; in assay [11], 29.3%; in assay [16] it was 5.8%. Also, the values for the Dose in [17] and in assay [20] were 5.1% and 92.2%, respectively. In addition, the Ratio in assay [18] worked out at 0.8; in [19], 0.45.
Regarding `CC(C)CCCC(C)C1CCC2C3CC=C4CC(OCCOCCOCCOCCOP(O)(=S)OCCSC5OC(CO)C(O)C(O)C5O)CCC4(C)C3CCC12C` (stereo not given), the Carbohydrate is 1590 µg in assay [1]; 580 µg in [2]; 460 µg in assay [3]; 80 µg in assay [6]; 2710 µg in [7]. In addition, the Cholesterol is 85 µg in assay [4]; 1885 µg in assay [12]; 500 µg in [14]; 1161 µg in assay [15]; 108 µg in [21]. In addition, the Ratio in assay [18] amounted to 0.92; in assay [19] it was 0.5.
As to `CC(C)CCCC(C)C1CCC2C3CC=C4CC(OCCOCCOCCOCCOP(O)(=S)OCCOCCOCCSC5OC(CO)C(O)C(O)C5O)CCC4(C)C3CCC12C` (stereo not given), the Carbohydrate in [1] worked out at 1720 µg; in assay [22], 390 µg; in assay [2], 520 µg; in assay [6], 100 µg; in [7], 2730 µg. For the same compound, the Cholesterol was found to be 66 µg in assay [4]; 1947 µg in assay [12]; 484 µg in assay [14]; 1296 µg in [15]; 101 µg in assay [21]. The Ratio came out at 0.81 in assay [18] and 0.4 in [19].

For the origin of these results see ChEMBL document CHEMBL1125919, “Water-soluble cholesteryl-containing phosphorothioate monogalactosides: synthesis, properties, and use in lowering blood cholesterol by directing plasma lipoproteins to the liver” (1991).
